Data taken from ChEMBL document CHEMBL1142258, “Discovery of a series of aminopiperidines as novel iNOS inhibitors” (Bioorg Med Chem Lett, 2008).

Experiments:
Nitric oxide synthase 3 = molecular target: T1, Nitric oxide synthase 3 (Homo sapiens, UniProt P29474); assay: Inhibition of human eNOS expressed in insect SF9 cells after 1 hr
T1 sequence (P29474 whole entry): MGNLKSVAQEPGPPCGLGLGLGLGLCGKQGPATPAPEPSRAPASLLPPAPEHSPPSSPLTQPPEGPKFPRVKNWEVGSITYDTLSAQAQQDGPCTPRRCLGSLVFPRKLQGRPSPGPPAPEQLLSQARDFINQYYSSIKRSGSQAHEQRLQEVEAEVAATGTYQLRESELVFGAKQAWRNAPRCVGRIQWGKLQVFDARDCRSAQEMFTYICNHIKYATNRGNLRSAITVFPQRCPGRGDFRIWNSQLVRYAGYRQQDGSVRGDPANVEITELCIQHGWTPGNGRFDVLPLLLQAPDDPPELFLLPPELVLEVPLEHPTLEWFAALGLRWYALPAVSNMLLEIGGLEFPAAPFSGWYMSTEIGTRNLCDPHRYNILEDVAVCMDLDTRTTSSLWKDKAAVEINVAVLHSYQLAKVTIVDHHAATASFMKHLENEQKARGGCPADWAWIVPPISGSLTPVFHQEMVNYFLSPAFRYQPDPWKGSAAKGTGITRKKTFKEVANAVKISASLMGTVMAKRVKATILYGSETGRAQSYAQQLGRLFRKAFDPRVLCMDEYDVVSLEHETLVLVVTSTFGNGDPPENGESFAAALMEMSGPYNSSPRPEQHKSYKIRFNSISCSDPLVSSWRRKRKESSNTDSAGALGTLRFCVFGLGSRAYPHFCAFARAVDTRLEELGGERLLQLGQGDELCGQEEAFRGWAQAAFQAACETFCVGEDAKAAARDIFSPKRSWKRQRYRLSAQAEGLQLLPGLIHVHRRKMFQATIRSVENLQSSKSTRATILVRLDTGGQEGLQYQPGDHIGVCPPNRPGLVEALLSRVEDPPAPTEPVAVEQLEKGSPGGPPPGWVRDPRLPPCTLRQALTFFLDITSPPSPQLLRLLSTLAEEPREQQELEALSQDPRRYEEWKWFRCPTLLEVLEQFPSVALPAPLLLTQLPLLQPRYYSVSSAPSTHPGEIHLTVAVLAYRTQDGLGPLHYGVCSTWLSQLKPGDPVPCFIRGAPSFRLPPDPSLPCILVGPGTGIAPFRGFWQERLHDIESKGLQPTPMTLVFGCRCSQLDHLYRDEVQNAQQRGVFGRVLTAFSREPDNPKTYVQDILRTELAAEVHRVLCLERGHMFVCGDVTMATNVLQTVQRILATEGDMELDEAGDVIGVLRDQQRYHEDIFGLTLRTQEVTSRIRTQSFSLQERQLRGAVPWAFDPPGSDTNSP
How it was run: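 Human recombinant eNOS from SF9 cells, tested at eight concentrations. Conditions: 10 nM [3H]arginine with NADP+/G6P/G6PDH, MgCl2, FAD, FMN, BH4, plus 25 nM calmodulin, 0.5 mM CaCl2 and 3.5 mM glutathione, in 50 mM Hepes for 1 h at 37 °C. Citrulline was resin-separated and counted, with AMT background. IC50 from one-site fit, geometric mean of ≥3 runs.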

Nitric oxide synthase 1 = Nitric oxide synthase 1 (Homo sapiens, UniProt P29475); assay: Inhibition of human nNOS expressed in insect SF9 cells after 1 hr
Homo sapiens = species on record: Homo sapiens; assay: Selectivity for human eNOS to human iNOS
How it was run: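 Ratio of eNOS IC50 to iNOS IC50, both from [3H]arginine→[3H]citrulline conversion. iNOS was endogenous to DLD-1 cells; eNOS was human recombinant expressed in SF9 cells. Each used 10 nM [3H]arginine with NADP+/G6P/FAD/FMN/BH4 cofactors in 50 mM Hepes for 1 h at 37 °C. The eNOS reaction also had calmodulin, CaCl2 and glutathione. Citrulline was separated by cation exchange and counted. IC50s came from eight concentrations, as geometric means of ≥3 runs.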

[1] = molecular target: T2, Nitric oxide synthase, inducible (Homo sapiens, UniProt P35228); assay: Inhibition of cytokine-induced iNOS activity in human DLD1 cells at 10 uM after 24 hrs; assay type: cell-based; conditions: DLD-1
[2] = molecular target: T2, Nitric oxide synthase, inducible; assay: Inhibition of human iNOS expressed in human DLD1 cells after 1 hr; assay type: cell-based, DLD-1
How it was run: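 Human iNOS endogenously expressed in DLD-1 cells, eight compound concentrations. Incubated 1 h at 37 °C in 50 mM Hepes with 10 nM [3H]arginine, [14C]citrulline internal standard, β-NADP+, G6P, MgCl2, G6P dehydrogenase, FAD, FMN and BH4. [3H]citrulline was separated on cation-exchange resin and counted; AMT defined background.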

[3] = molecular target: T2, Nitric oxide synthase, inducible; assay: Inhibition of cytokine-induced iNOS activity in human DLD1 cells after 24 hrs; assay type: cell-based, DLD-1
How it was run: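 DLD-1 cells were seeded 3 days ahead, then given fresh medium with 20 ng/mL IFNγ, 4 ng/mL TNFα, 2 ng/mL IL1β and 1 mM L-arginine. Compound titrations in 50 mM Hepes pH 7.4 were added at eight concentrations for 24 h at 37 °C, 5% CO2. Nitrite was read with Griess reagent at 540 nm.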

[4] = molecular target: T3, Nitric oxide synthase 3 (Homo sapiens) (UniProt P29474); assay: Inhibition of human eNOS expressed in insect SF9 cells at 10 uM after 1 hr
T3 sequence (whole entry): T1 sequence (P29474 whole entry)

T2 sequence (P35228 whole entry): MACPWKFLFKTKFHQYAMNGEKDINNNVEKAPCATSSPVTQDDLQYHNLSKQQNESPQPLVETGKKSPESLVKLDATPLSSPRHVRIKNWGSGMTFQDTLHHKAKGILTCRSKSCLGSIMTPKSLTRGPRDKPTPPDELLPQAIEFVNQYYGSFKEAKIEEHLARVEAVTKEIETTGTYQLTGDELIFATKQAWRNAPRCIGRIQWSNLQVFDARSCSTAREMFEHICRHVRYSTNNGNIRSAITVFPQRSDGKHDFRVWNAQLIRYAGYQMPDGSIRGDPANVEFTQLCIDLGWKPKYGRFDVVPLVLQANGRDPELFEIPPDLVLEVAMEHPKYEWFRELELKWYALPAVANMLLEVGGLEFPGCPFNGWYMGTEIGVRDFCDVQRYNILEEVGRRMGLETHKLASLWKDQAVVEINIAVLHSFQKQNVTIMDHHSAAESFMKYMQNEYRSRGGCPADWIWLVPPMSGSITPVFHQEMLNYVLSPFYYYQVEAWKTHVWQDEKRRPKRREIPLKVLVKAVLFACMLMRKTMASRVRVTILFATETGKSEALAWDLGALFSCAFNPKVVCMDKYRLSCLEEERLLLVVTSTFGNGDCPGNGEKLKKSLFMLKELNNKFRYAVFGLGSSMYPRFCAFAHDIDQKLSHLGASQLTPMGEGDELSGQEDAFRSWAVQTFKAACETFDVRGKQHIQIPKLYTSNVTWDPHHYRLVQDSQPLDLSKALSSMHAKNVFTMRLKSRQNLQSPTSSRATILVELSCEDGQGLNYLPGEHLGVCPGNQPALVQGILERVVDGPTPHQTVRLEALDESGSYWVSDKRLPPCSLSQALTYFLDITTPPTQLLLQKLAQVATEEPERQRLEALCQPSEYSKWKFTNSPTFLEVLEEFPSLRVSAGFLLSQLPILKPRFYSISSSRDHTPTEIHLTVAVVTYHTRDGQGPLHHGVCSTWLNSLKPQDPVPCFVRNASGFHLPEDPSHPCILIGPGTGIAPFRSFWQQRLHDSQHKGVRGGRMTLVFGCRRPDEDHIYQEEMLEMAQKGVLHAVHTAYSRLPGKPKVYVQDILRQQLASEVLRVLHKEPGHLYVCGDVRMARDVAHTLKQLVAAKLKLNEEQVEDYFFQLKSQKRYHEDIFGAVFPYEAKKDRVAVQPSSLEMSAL
Nitric oxide synthase 1, sequence (P29475 whole entry): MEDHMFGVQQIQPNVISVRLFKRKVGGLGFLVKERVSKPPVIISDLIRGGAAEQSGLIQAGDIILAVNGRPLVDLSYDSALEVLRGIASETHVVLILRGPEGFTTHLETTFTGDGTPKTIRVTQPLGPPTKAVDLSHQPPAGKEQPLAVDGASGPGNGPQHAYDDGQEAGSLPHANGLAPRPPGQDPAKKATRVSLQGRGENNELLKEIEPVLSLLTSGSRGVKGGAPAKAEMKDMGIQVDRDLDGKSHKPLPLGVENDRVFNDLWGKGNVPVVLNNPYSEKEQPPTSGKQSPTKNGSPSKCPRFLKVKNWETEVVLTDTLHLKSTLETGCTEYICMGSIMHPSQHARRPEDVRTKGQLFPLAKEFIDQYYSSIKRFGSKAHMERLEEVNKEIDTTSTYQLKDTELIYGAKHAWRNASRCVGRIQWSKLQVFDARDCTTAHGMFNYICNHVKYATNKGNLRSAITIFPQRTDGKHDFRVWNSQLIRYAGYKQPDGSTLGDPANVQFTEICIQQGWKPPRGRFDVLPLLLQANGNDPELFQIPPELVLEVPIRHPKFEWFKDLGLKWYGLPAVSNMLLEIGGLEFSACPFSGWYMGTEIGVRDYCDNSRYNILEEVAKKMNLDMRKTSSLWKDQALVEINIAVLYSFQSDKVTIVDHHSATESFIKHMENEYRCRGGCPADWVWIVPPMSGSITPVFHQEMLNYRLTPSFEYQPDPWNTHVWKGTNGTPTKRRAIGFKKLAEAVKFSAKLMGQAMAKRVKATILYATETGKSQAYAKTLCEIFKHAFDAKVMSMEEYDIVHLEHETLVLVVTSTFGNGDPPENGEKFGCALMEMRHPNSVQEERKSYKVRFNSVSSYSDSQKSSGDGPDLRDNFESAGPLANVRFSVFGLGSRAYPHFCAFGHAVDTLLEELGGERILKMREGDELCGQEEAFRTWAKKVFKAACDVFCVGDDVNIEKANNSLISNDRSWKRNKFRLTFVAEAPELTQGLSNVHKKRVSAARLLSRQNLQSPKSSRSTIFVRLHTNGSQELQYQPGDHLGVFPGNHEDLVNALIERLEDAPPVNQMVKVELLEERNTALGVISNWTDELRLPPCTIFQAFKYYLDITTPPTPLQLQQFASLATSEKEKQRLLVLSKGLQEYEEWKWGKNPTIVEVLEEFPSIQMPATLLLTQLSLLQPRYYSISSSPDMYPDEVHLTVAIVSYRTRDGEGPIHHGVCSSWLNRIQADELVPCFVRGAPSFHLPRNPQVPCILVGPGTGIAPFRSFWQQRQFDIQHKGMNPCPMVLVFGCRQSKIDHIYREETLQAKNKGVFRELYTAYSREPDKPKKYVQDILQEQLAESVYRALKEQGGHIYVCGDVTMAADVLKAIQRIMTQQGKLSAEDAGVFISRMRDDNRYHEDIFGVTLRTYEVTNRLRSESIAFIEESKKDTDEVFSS

Row | SMILES | IC50 (Nitric oxide synthase 3) [nM] | IC50 (Nitric oxide synthase 1) [nM] | Ratio IC50 (Homo sapiens) | inhibition [1] [%] | IC50 [2] [nM] | IC50 [3] [nM] | inhibition [4] [%]
1 | CN(Cc1cc(Cl)ccc1C#N)C1CCCNCC1 (stereo not given) | 4400 | 1200 | 7 | 31 | 660 |  | 
2 | CN(Cc1cc(Cl)ccc1C#N)C1CCN(CC2CC2)CC1 | 860 | 530 | 3 |  | 250 | 3500 | 
3 | N#Cc1ccc(C(=O)N2CCC3(CC2)N=C(N)c2c(F)ccc(F)c2N3)cn1 |  |  |  |  |  |  | < 15
4 | CC(C)CN(Cc1cc(Cl)ccc1C#N)[C@@H]1CCCN(C)C1 |  | 4900 | > 15 |  | 470 | 660 | 0
5 | CC(C)CN(Cc1cc(Cl)ccc1C#N)C1CCNCC1 |  | 1900 | > 25 |  | 390 | 570 | 20
6 | CN1CCC(N(C)Cc2cc(Cl)ccc2C#N)CC1 | 770 | 540 | 3 |  | 290 | 3700 | 
7 | CC(=N)NCCCC[C@H](N)C(=O)O [L-NIL] | 2500 | 6000 | 9 |  | 280 | 31000 | 
8 | COc1ccc(C#N)c(CN(C)C2CCN(C)CC2)c1 |  |  |  | < 15 | 5100 |  | 
9 | CC(C)CN(Cc1cc(Cl)ccc1C#N)[C@@H]1CCCNC1 |  | 1200 | > 25 |  | 260 | 1500 | 23
10 | CN(Cc1cc(Cl)ccc1C#N)C1CCN(Cc2ccccc2)CC1 | 4300 | 1800 | 16 |  | 270 | 3500 | 
11 | CC(C)CN(Cc1cc(Cl)ccc1C#N)[C@H]1CCCN(C)C1 |  | 6500 | > 50 |  | 720 | 320 | 0
12 | CCCN(Cc1cc(Cl)ccc1C#N)C1CCNCC1 | 1700 | 140 | 13 |  | 130 | 280 | 
13 | CCCCN1CCC(N(C)Cc2cc(Cl)ccc2C#N)CC1 | 680 | 420 | 2 |  | 340 | 3800 | 
14 | CN(Cc1cc(Cl)ccc1C#N)C1CCCNC1 (stereo not given) | 983 | 190 | 5 |  | 180 | 4400 | 
15 | CN(Cc1cc(Cl)ccc1C#N)C1CCNCC1 | 1100 | 350 | 3 |  | 330 | 5900 | 
16 | CCCCN(Cc1cc(Cl)ccc1C#N)C1CCNCC1 |  |  |  |  | 570 | 5000 | 
17 | CCN(Cc1cc(Cl)ccc1C#N)C1CCNCC1 | 1000 | 360 | 10 |  | 100 | 580 | 
18 | CN1CCC(N(C)Cc2cc(Br)ccc2C#N)CC1 | 810 | 530 | 4 |  | 210 | 3700 | 
19 | CN(Cc1cc(Cl)ccc1C#N)C1CCN(CCc2ccccc2)CC1 | 220 | 150 | 1 |  | 300 | 3300 | 
20 | CC(C)CN1CCC(N(C)Cc2cc(Cl)ccc2C#N)CC1 | 540 | 600 | 1 |  | 400 | 3200 | 
21 | CN1CCC(N(C)Cc2cc(Cl)ccc2C(F)(F)F)CC1 | 1400 | 780 | 2 | 48 | 700 |  | 
22 | CC(C)CN(Cc1cc(Cl)ccc1C#N)C1CCCNC1 (stereo not given) |  | 2500 | > 15 |  | 290 | 1200 | 15
23 | CN1CCC(N(C)Cc2cc(Cl)ccc2[N+](=O)[O-])CC1 | 180 | 80 | 2 |  | 90 | 1100 | 
24 | CCCN1CCC(N(C)Cc2cc(Cl)ccc2C#N)CC1 | 1100 | 810 | 2 |  | 670 | 4400 | 
25 | CN(Cc1cc(Cl)ccc1C#N)C1CCNC1 (stereo not given) | 4000 | 1200 | 3 | 33 | 1200 |  | 
26 | N#Cc1ccc(Cl)cc1CN(CC1CC1)C1CCNCC1 | 2100 | 748 | 13 |  | 160 | 1400 | 
27 | CC(C)N(Cc1cc(Cl)ccc1C#N)C1CCNCC1 | 570 | 190 | 18 |  | 32 | 380 | 
28 | CC(C)CN(Cc1cc(Cl)ccc1C#N)[C@H]1CCCNC1 |  | 5300 | > 25 |  | 330 | 570 | 0
29 | CCN1CCC(N(C)Cc2cc(Cl)ccc2C#N)CC1 | 450 | 370 | 1 |  | 370 | 4500 | 
